# Measured values taken from the RNAGym collection of RNA variant scans (doi:10.1126/science.aae0568).
# Fewer inactive variants are shown than the library holds.
# B1: tRNA (parent)
# chain: GUUCCGUUGGCGUAAUGGUAACGCGUCUCCCUCCUAAGGAGAAGACUGCGGGUUCGAGUCCCGUACGGAACG
# Variants of: B1
# Assay: yeast fitness relative to wild type (ratio to wild type); higher = fitter; tRNA-Arg(CCU), competitive growth, 37 C, YPD
# Outline: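 For this measurement, the tRNA-Arg(CCU) gene was varied by chemical synthesis at a 3% per-site mutation rate across 69 sites, and each variant was placed at the native genomic locus in Saccharomyces cerevisiae. The pooled strains went through a 24-hour competition in YPD at 37°C in six parallel replicates, with amplicons from start and end populations read by 100-nucleotide paired-end sequencing. Darwinian fitness relative to wild type followed from the change in each genotype's frequency. Genotypes needed ≥ 100 starting reads, and estimates < 0.5 were set to 0.5.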
row,Variant,yeast fitness
1,A15U A43U A65C,0.569
2,A15G G25A,0.87
3,A15G G25C,0.987
4,A15U C22G G58C G68A,≤ 0.5
5,A15G G48A,0.879
6,A15G G48C,0.841
7,A15G G44A G58A,0.992
8,A15U C27G U28G G67C,≤ 0.5
9,A15G G50C C60U,≤ 0.5
10,A15U C31A C49G A70C,≤ 0.5
11,A15G C62U A69C,0.829
12,A15G U19G A69C,0.721
13,A15U C49U,0.731
14,A15G C34G A37U C49G,≤ 0.5
15,A15U C22G C27U A36C G39C G48C G63U A70U,≤ 0.5
16,A15G C49U A69U,0.8
17,A15U C60A G63A,≤ 0.5
18,A15G G23C A37U A65U,≤ 0.5
19,A15G C24G C66G G67A,0.64
20,A15U C27U C66A,≤ 0.5
21,A15U C22G G25A C31U A57C U64A G68A,≤ 0.5
22,A15G G63C,0.918
23,A15U G17C C27U C60G,≤ 0.5
24,A15U A21C G23C C55A U64A A65C G67A,≤ 0.5

row,Variant,yeast fitness
1,A15U C31U G67A,0.565
2,A15U A65G,0.649
3,A15U A65U,0.775
4,A15U A43U A69C,0.697
5,A15G U35A A57G C62G,≤ 0.5
6,A15U C27U C34U G41C U47G,0.555
7,A15U C22G G52A,≤ 0.5
8,A15U C22G G52C,0.529
9,A15U C24U C27U C49U,≤ 0.5
10,A15G G17A A40C,≤ 0.5
11,A15G U53A C55A U64G,0.571
12,A15G C49G G63C,0.594
13,A15G C31U G58A,1.03
14,A15G C27U U28C,0.731
15,A15U C29A C34U C55A,0.519
16,A15G G23C G38C G52C C66A,≤ 0.5
17,A15G G23C U28A,≤ 0.5
18,A15G G23C G38C G52C U54C G58A,≤ 0.5
19,A15U A37C,0.678
20,A15U A37G,0.66
21,A15G C29A A36G G39A,≤ 0.5
22,A15U C24U C27U G67A,≤ 0.5
23,A15G U26G G41C A43C,≤ 0.5
24,A15G C31G U35C A43C,0.586

row,Variant,yeast fitness
1,A15U C33G G50U,0.527
2,A15U C24G A42C,≤ 0.5
3,A15U C34G A69U,≤ 0.5
4,A15U A37U G67C,≤ 0.5
5,A15U A21C C24G C29U A42C,≤ 0.5
6,A15U C27U G48C A70U,0.549
7,A15U C31G G50C G58C,0.588
8,A15G G23C G38C C49U,≤ 0.5
9,A15U C27G U28C C62G,0.534
10,A15U A20G C55U G63C,≤ 0.5
11,A15U C29A C49G,0.634
12,A15G U26C G56A A69U,≤ 0.5
13,A15U C27G C49A G52U,≤ 0.5
14,A15G U35A A65C,≤ 0.5
15,A15U C24G C30U A57U,0.832
16,A15U C27U G48C,0.587
17,A15G C24G A37G C49A,≤ 0.5
18,A15U C46U C66U A69G,≤ 0.5
19,A15U C27U A36G G56C,≤ 0.5
20,A15G G48C G51A A65C,≤ 0.5
21,A15U A42U C46G C61G,0.652
22,A15G U28G,0.646
23,A15G C24G C29U C34G U35C U54G G67C,≤ 0.5
24,A15U C24U A40U G41C U64C,0.647

row,Variant,yeast fitness
1,A15G G50A G58C C66U,≤ 0.5
2,A15U A20G U28G C33U,≤ 0.5
3,A15U C49G A70G,0.576
4,A15U A40U G63A,≤ 0.5
5,A15G U32G U35C A43C,0.585
6,A15G G68A,0.894
7,A15G C29A A42C A70U,≤ 0.5
8,A15G G39C C46U,0.689
9,A15U C22G C31U A57C U64A G68A,0.553
10,A15G U19G A42G,0.702
11,A15U C31A C60G,≤ 0.5
12,A15G U16A A45U,0.642
13,A15U G18A A42U,0.567
14,A15U C22U U54C,0.754
15,A15U A57U A70C,≤ 0.5
16,A15U A40G A42G A57U C62G C66U,≤ 0.5
17,A15U G17A U53C C66U A69U,≤ 0.5
18,A15G C62G C66G,≤ 0.5
19,A15G C62G C66U,0.535
20,A15G G17C C33A C46A G52A G63C,≤ 0.5
21,A15G C24A G63A,≤ 0.5
22,A15G U19G C66U,0.721
23,A15U C22U A43C C55U G58A,≤ 0.5
24,A15U C24A C34G G39U G58C,≤ 0.5

row,Variant,yeast fitness
1,A15U A21C C24G C29U A42C G56U U59A,≤ 0.5
2,A15U C55U G56A C66G,0.59
3,A15U C60G C66G,≤ 0.5
4,A15G C34U A40U,≤ 0.5
5,A15G C60G C62U,≤ 0.5
6,A15G U26G C30U A40U G52A,≤ 0.5
7,A15U A20G C27A C29A U47G C60G,≤ 0.5
8,A15U C46G C55A A69U,≤ 0.5
9,A15U C22G C31U C46G G63A,≤ 0.5
10,A15G C31G U47G C49G,0.545
11,A15G C31G U35C A37U A57U,≤ 0.5
12,A15G G38C C49U,0.544
13,A15G C29A A69C,0.517
14,A15U C33U,0.724
15,A15U A37G A42C C49G C61U,≤ 0.5
16,A15U A43C G67U,≤ 0.5
17,A15G U35A A57G,≤ 0.5
18,A15G G17A,0.881
19,A15G C27G A36U G39C A69C,≤ 0.5
20,A15G C24G U32A G41A A69U,≤ 0.5
21,A15G C31G,0.852
22,A15G C31U,0.987
23,A15G C31G U35C A43C A57C G58A,≤ 0.5
24,A15U C27G U54A,≤ 0.5

row,Variant,yeast fitness
1,A15U C22G C27G A42C G63C,≤ 0.5
2,A15G G44C A65C,≤ 0.5
3,A15U A21C,0.611
4,A15G C24U C29U C30G U35G A70G,≤ 0.5
5,A15U A45C C46A C66U,≤ 0.5
6,A15G U32G A40C,≤ 0.5
7,A15U C27G C49A,0.518
8,A15G G18A G48C C61A,≤ 0.5
9,A15U C27U A36G C61U C62U,≤ 0.5
10,A15U C27G,0.531
11,A15G U35A A70U,0.572
12,A15U C29A C31G C60G,0.618
13,A15U A43G U59C,0.53
14,A15U C22G C31U C46G U54A,≤ 0.5
15,A15U C24U A37G U54C C66A,≤ 0.5
16,A15U C31U G52A A57U G58C,≤ 0.5
17,A15G C24U C29U C30G U35G,0.737
18,A15G G17A C30A,0.529
19,A15G G44U A57U G58A C66G,≤ 0.5
20,A15G C29G C33G,≤ 0.5
21,A15G C60U C62U,0.64
22,A15G G17A C29G C31U A65G C66G,0.552
23,A15G G51A A70U,0.533
24,A15U A21C G23C C55A U64A A65C,≤ 0.5

row,Variant,yeast fitness
1,A15G G23A G48A,0.675
2,A15G U19A A69U,0.729
3,A15G G44C A57U,≤ 0.5
4,A15G C30A A43G A57U,0.529
5,A15G U28G A42U G48A G67A,≤ 0.5
6,A15U A21C G23C C55A,≤ 0.5
7,A15G U35A,0.602
8,A15G G25A C27A G50A,0.592
9,A15U C46G C61A A70U,≤ 0.5
10,A15U A45U C46G,≤ 0.5
11,A15U C24A C55U U59C,0.526
12,A15U C66U A69U,0.566
13,A15G G48A C66U,0.747
14,A15U A20C C27U,0.748
15,A15U A20C,0.646
16,A15U A20G,0.772
17,A15U C31G U54G,≤ 0.5
18,A15G G39C,0.736
19,A15G C29G A37U,≤ 0.5
20,A15U A20C U26A C30G U35A G38C U64A,≤ 0.5
21,A15U A21G C29U G44C C55A G56C,≤ 0.5
22,A15U C29G G48A A69U,≤ 0.5
23,A15U C29A G48C,≤ 0.5
